Measurements reported in ChEMBL document CHEMBL3611988, “Design and synthesis of 4-benzylpiperidine carboxamides as dual serotonin and norepinephrine reuptake inhibitors” (Bioorg Med Chem, 2015).

Experiments:
Format in all cases: cell-based
[1] = biological target: T1, Sodium-dependent serotonin transporter (Homo sapiens, UniProt P31645); assay: Inhibition of human SERT expressed in HEK293 cells assessed as reduction of serotonin reuptake using [3H]-SERT at 1 uM after 15 mins by liquid scintillation counting relative to venlafaxine HCl
Outline: (§1)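 HEK-293 cells stably transfected with hSERT or hNET, grown at 37 °C in 5% CO2, seeded in poly-lysine-coated 24-well plates for 24 h. Washed, then preincubated with test drug in uptake buffer (Tris/HEPES, NaCl, KCl, CaCl2, MgSO4, ascorbic acid, glucose; pH 7.1) at 37 °C for 15–20 min. Radiolabelled substrate added at 20 nM final for about 5 min at 37 °C. Cells washed three times with ice-cold buffer and lysed in 1% SDS.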
Target sequence in this assay (P31645 whole entry, looked up): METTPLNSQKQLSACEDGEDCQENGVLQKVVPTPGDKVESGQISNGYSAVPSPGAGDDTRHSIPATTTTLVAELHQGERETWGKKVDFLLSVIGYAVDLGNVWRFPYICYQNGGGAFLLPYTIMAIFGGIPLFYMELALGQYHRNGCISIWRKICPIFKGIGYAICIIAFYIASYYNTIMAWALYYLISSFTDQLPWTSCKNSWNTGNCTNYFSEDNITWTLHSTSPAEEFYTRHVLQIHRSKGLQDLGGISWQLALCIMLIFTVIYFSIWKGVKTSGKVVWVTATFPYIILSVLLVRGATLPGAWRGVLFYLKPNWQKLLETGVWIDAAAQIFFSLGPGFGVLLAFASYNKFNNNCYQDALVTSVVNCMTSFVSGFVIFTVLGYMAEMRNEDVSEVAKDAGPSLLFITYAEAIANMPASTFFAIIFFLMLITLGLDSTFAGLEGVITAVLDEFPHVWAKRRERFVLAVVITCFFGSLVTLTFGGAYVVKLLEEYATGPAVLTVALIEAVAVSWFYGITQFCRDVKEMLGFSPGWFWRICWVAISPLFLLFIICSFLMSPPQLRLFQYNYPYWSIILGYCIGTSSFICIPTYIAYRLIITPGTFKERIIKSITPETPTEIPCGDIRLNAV

[2] = biological target: T2, Sodium-dependent noradrenaline transporter (Homo sapiens, UniProt P23975); assay: Inhibition of human NET expressed in HEK293 cells assessed as reduction of […] reuptake using [3H]-NET at 3 uM after 15 mins by liquid scintillation counting relative to venlafaxine HCl; outline: as §1
[3] = biological target: T2, Sodium-dependent noradrenaline transporter; assay: Inhibition of human NET expressed in HEK293 cells assessed as reduction of […] reuptake using [3H]-NET at 1 uM after 15 mins by liquid scintillation counting relative to GBR-12909; outline: as §1
[4] = biological target: T2, Sodium-dependent noradrenaline transporter; assay: Inhibition of human NET expressed in HEK293 cells assessed as reduction of […] reuptake using [3H]-NET after 15 mins by liquid scintillation counting; outline: as §1
[5] = biological target: T1, Sodium-dependent serotonin transporter; assay: Inhibition of human SERT expressed in HEK293 cells assessed as reduction of serotonin reuptake using [3H]-SERT after 15 mins by liquid scintillation counting
Target sequence in this assay (P31645 whole entry): as the sequence (P31645 whole entry, looked up) above

T2 sequence (P23975 whole entry): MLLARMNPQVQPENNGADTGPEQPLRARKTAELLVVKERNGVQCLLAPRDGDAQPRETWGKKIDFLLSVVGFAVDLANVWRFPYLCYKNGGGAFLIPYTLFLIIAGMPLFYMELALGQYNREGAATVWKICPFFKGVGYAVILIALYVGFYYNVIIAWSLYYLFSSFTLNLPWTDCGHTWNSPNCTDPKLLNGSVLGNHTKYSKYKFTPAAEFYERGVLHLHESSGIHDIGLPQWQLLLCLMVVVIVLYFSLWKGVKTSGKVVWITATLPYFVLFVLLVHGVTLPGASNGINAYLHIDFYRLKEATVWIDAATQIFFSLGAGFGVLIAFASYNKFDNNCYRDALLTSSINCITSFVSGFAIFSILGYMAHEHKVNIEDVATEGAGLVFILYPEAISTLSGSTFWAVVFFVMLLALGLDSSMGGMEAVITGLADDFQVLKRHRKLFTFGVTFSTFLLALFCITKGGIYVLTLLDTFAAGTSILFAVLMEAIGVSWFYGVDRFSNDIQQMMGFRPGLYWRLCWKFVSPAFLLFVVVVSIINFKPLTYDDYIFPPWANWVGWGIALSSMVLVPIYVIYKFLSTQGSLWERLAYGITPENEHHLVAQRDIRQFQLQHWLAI

Row | Structure (SMILES) | Ratio [1] | Ratio [2] | Ratio [3] | IC50 [4] | IC50 [5]
1 | COc1ccc2cc(C(=O)NCCN3CCC(Cc4ccccc4)CC3)ccc2c1 | 0.63 | 1.97 | – | – | –
2 | O=C(NCCN1CCC(Cc2ccccc2)CC1)c1ccc2cc(Br)ccc2c1 | 0.51 | – | 0.83 | – | –
3 | COc1ccc2cc(C(=O)NCCCN3CCC(Cc4ccccc4)CC3)ccc2c1 | 0.98 | – | 1 | 238 nM | 323 nM
4 | O=C(NCCCN1CCC(Cc2ccccc2)CC1)c1ccc2cc(Br)ccc2c1 | 1.11 | – | 0.94 | 885 nM | 1910 nM
5 | O=C(NCCCN1CCC(Cc2ccccc2)CC1)c1ccc2ccccc2n1 | 0.85 | 0.62 | – | – | –
6 | O=C(NCCN1CCC(Cc2ccccc2)CC1)c1cc2ccccc2[nH]1 | 0.58 | 1.49 | – | – | –
7 | O=C(NCCCN1CCC(Cc2ccccc2)CC1)C(c1ccccc1)c1ccccc1 | 0.26 | 1.19 | – | – | –
8 | O=C(NCCN1CCC(Cc2ccccc2)CC1)c1cc2ccccc2s1 | 0.77 | 1.92 | – | – | –
9 | O=C(NCCN1CCC(Cc2ccccc2)CC1)c1ccc2ccccc2c1 | 0.8 | – | 1.27 | – | –
10 | O=C(NCCN1CCC(Cc2ccccc2)CC1)c1ccc2ccccc2n1 | 1.03 | – | 0.53 | 275 nM | 786 nM
11 | O=C(NCCCN1CCC(Cc2ccccc2)CC1)c1ccc2ccccc2c1 | 0.95 | – | 1.03 | 342 nM | 108 nM
12 | O=C(NCCCN1CCC(Cc2ccccc2)CC1)c1cc2ccccc2o1 | 0.84 | 1.54 | – | 621 nM | 500 nM
13 | O=C(NCCCN1CCC(Cc2ccccc2)CC1)C(c1ccc(Cl)cc1)c1ccc(Cl)cc1 | 0.19 | 1.37 | – | – | –
14 | O=C(NCCCN1CCC(Cc2ccccc2)CC1)c1cc(Cl)cc(Cl)c1 | 0.83 | – | 1.12 | 267 nM | 422 nM
15 | O=C(NCCN1CCC(Cc2ccccc2)CC1)c1cc(Cl)cc(Cl)c1 | 0.64 | – | 1 | – | –
16 | O=C(NCCN1CCC(Cc2ccccc2)CC1)c1ccc(-c2ccccc2)cc1 | 0.98 | 1.49 | – | 472 nM | 986 nM
17 | O=C(NCCN1CCC(Cc2ccccc2)CC1)c1cccc2ccccc12 | 0.91 | – | 0.1 | – | –
18 | O=C(NCCCN1CCC(Cc2ccccc2)CC1)c1cc2ccccc2s1 | 1.1 | 1.8 | – | 4750 nM | 449 nM
19 | O=C(NCCCN1CCC(Cc2ccccc2)CC1)c1cccc2ccccc12 | 0.6 | – | 1.32 | – | –
20 | O=C(NCCN1CCC(Cc2ccccc2)CC1)C(c1ccccc1)c1ccccc1 | 0.29 | 1.04 | – | – | –
21 | O=C(NCCCN1CCC(Cc2ccccc2)CC1)c1ccc(-c2ccccc2)cc1 | 1.01 | 1.59 | – | 153 nM | 56 nM
22 | O=C(NCCN1CCC(Cc2ccccc2)CC1)c1cc2ccccc2o1 | 0.78 | 1.09 | – | – | –
23 | O=C(NCCN1CCC(Cc2ccccc2)CC1)C(c1ccc(Cl)cc1)c1ccc(Cl)cc1 | 0.4 | 1.54 | – | – | –
24 | O=C(NCCCN1CCC(Cc2ccccc2)CC1)c1cc2ccccc2[nH]1 | 0.84 | 1.72 | – | 268 nM | 546 nM
